Laboratory results reported in publication PMC5599992 (Journal of Clinical Pharmacology, 2017).
Where “and” joins values, the source holds several entries; their conditions need not be identical. Equal values may be shown once. Read-outs that look alike come from different tables or passages of the source.

Assays:
[1] = Population pharmacokinetic analysis of CC‐292; type: in vivo, human
Summary of the method: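 Data came from healthy volunteers (50, 100 or 200 mg or placebo orally QD for 7 days; intensive sampling predose to 24 h on days 1 and 7, troughs on days 3–6) and patients (sparse cycle 1–3 samples). Plasma was assayed by LC-MS/MS (LLOQ ≤0.5 ng/mL, labeled internal standard). The NONMEM FOCE-I 2-compartment model with first-order absorption and lag used ln-transformed data and separate residual error per population. There were 1000 bootstrap runs with 5th–95th percentile CIs.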

CLL/SLL [2] = experiment: Best overall response in CLL/SLL subjects, phase 1b study AVL‐292‐003; type: in vivo, human
CLL/SLL [3] = experiment: Exposure‐response analysis; type: in vivo, human
Summary of the method: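 In relapsed/refractory CLL/SLL patients from the phase 1b study, log-transformed steady-state AUC came from noncompartmental analysis. ORR (CR, CRi or PR; updated iwCLL criteria) was modeled as responder vs nonresponder by logistic regression, first univariate, then multivariate with stepwise forward/backward covariate selection. Covariates were age, BSA, sex, race, QD vs BID regimen, CLcr, bilirubin, albumin, ALT and AST.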

CLL/SLL [4] = experiment: Threshold analysis; type: in vivo, human; conditions: threshold 300 ng/mL
[5] = monkeys; ref data on file; cited from earlier work
[6] = rats; ref data on file; cited from earlier work
[7] = rats; ref data on file; cited from earlier work; remark: listed apart in the source
CYP3A4 = conditions: ref data on file; cited from earlier work
CYP1A2 = conditions: ref data on file; cited from earlier work
[8] = based on final population PK parameters

C=CC(=O)Nc1cccc(Nc2nc(Nc3ccc(OCCOC)cc3)ncc2F)c1 [CC‐292]
interindividual variability for V2/F ([1]; base model): 88% | distribution rate [1, 8]: 0.11 h⁻¹ | elimination rate [1, 8]: 0.85 h⁻¹ | Alag1, Bootstrap Estimate (95%CI) ([1]; bootstrap N = 1000): 0.428 (0.414‐0.439) h | CL/F, Bootstrap Estimate (95%CI) ([1]; bootstrap N = 1000): 131.9 (109.0‐166.6) L/h | Effect of age on V2/F, Bootstrap Estimate (95%CI) ([1]; bootstrap N = 1000): 0.946 (0.592‐1.355) | Interindividual variability ωV2/F: ωCL/F, Bootstrap Estimate (95%CI) ([1]; bootstrap N = 1000): 0.321 (0.198‐0.461) | Interindividual variability ω^2 CL/F, Bootstrap Estimate (95%CI) ([1]; bootstrap N = 1000): 0.306 (0.202‐0.454) | Interindividual variability ω^2 V2/F, Bootstrap Estimate (95%CI) ([1]; bootstrap N = 1000): 0.750 (0.526‐1.010) | Q/F, Bootstrap Estimate (95%CI) ([1]; bootstrap N = 1000): 18.4 (15.3‐21.7) L/h | V2/F, Bootstrap Estimate (95%CI) ([1]; bootstrap N = 1000): 156.4 (130.2‐187.8) L | V3/F, Bootstrap Estimate (95%CI) ([1]; bootstrap N = 1000): 71.7 (61.4‐83.5) L | ka, Bootstrap Estimate (95%CI) ([1]; bootstrap N = 1000): 0.97 (0.86‐1.11) h^−1 | Residual variability HNP, Bootstrap Estimate (95%CI) ([1]; bootstrap N = 1000, healthy normal study subjects): 0.230 (0.180‐0.288) | Residual variability Patients, Bootstrap Estimate (95%CI) ([1]; bootstrap N = 1000, patients): 0.654 (0.537‐0.708) | Vd/F ([1]; both, human, plasma, oral): 158 L | clearance ([1]; both, human, plasma, oral): 2230 mL/min | interindividual variability for V2/F ([1]; final model (age included)): 86% | Alag1, absorption lag time, Estimate ([1]; final population PK model): 0.427 h | Interindividual variability ωV2/F: ωCL/F, Estimate ([1]; final population PK model): 0.328 | Interindividual variability ω^2 CL/F, Estimate ([1]; final population PK model): 0.317 | Interindividual variability ω^2 V2/F, Estimate ([1]; final population PK model): 0.755 | lower CL/F in female subjects compared to male subjects ([1]; final population PK model): 26% | Residual variability HNP, Estimate ([1]; final population PK model, healthy normal study subjects): 0.234 | ka, first‐order absorption rate constant, Estimate ([1]; final population PK model, oral, healthy subjects and patients): 0.97 h⁻¹ and 0.974 h⁻¹ | Residual variability Patients, Estimate ([1]; final population PK model, patients): 0.659 | Effect of age on V2/F, Estimate ([1]; final population PK model, power exponent): 0.946 | CL/F, apparent clearance, Estimate ([1]; final population PK model, typical value for male subjects): 134 L/h and 134.0 L/h | CL/F relative to Q/F (Q/F lower than CL/F) ([1]; in vivo): 7.2 fold and ~7 fold | differences in drug exposures between female and male subjects ([1]; in vivo): below 26% | Best overall response: Complete response (CLL/SLL [2]; 125 mg QD): 0 n (%) | Best overall response: Partial response (CLL/SLL [2]; 125 mg QD): 1 (33.3) n (%) | Best overall response: Progression disease (CLL/SLL [2]; 125 mg QD): 0 n (%) | Best overall response: Stable disease (CLL/SLL [2]; 125 mg QD): 2 (66.7) n (%) | Overall response rate (CLL/SLL [2]; 125 mg QD): 1 (33.3) n (%) | Best overall response: Complete response (CLL/SLL [2]; 250 mg QD): 0 n (%) | Best overall response: Partial response (CLL/SLL [2]; 250 mg QD): 0 n (%) | Best overall response: Progression disease (CLL/SLL [2]; 250 mg QD): 0 n (%) | Best overall response: Stable disease (CLL/SLL [2]; 250 mg QD): 1 (100) n (%) | Overall response rate (CLL/SLL [2]; 250 mg QD): 0 n (%) | Best overall response: Complete response (CLL/SLL [2]; 375 mg BID): 0 n (%) | Best overall response: Partial response (CLL/SLL [2]; 375 mg BID): 4 (66.7) n (%) | Best overall response: Progression disease (CLL/SLL [2]; 375 mg BID): 0 n (%) | Best overall response: Stable disease (CLL/SLL [2]; 375 mg BID): 2 (33.3) n (%) | Overall response rate (CLL/SLL [2]; 375 mg BID): 4 (66.7) n (%) | Best overall response: Complete response (CLL/SLL [2]; 400 mg QD): 0 n (%) | Best overall response: Partial response (CLL/SLL [2]; 400 mg QD): 1 (25.0) n (%) | Best overall response: Progression disease (CLL/SLL [2]; 400 mg QD): 0 n (%) | Best overall response: Stable disease (CLL/SLL [2]; 400 mg QD): 3 (75.0) n (%) | Overall response rate (CLL/SLL [2]; 400 mg QD): 1 (25.0) n (%) | Best overall response: Complete response (CLL/SLL [2]; 500 mg BID): 0 n (%) | Best overall response: Partial response (CLL/SLL [2]; 500 mg BID): 19 (61.3) n (%) | Best overall response: Progression disease (CLL/SLL [2]; 500 mg BID): 0 n (%) | Best overall response: Stable disease (CLL/SLL [2]; 500 mg BID): 12 (38.7) n (%) | Overall response rate (CLL/SLL [2]; 500 mg BID): 19 (61.3) n (%) | Best overall response: Complete response (CLL/SLL [2]; 625 mg QD): 0 n (%) | Best overall response: Partial response (CLL/SLL [2]; 625 mg QD): 0 n (%) | Best overall response: Progression disease (CLL/SLL [2]; 625 mg QD): 0 n (%) | Best overall response: Stable disease (CLL/SLL [2]; 625 mg QD): 1 (100) n (%) | Overall response rate (CLL/SLL [2]; 625 mg QD): 0 n (%) | Best overall response: Complete response (CLL/SLL [2]; 750 mg QD): 0 n (%) | Best overall response: Partial response (CLL/SLL [2]; 750 mg QD): 12 (41.4) n (%) | Best overall response: Progression disease (CLL/SLL [2]; 750 mg QD): 1 (3.4) n (%) | Best overall response: Stable disease (CLL/SLL [2]; 750 mg QD): 16 (55.2) n (%) | Overall response rate (CLL/SLL [2]; 750 mg QD): 12 (41.4) n (%) | Best overall response: Complete response (CLL/SLL [2]; 1000 mg QD): 0 n (%) | Best overall response: Partial response (CLL/SLL [2]; 1000 mg QD): 4 (57.1) n (%) | Best overall response: Progression disease (CLL/SLL [2]; 1000 mg QD): 0 n (%) | Best overall response: Stable disease (CLL/SLL [2]; 1000 mg QD): 3 (42.9) n (%) | Overall response rate (CLL/SLL [2]; 1000 mg QD): 4 (57.1) n (%) | Best overall response: Complete response (CLL/SLL [2]; Total, all cohorts): 0 n (%) | Best overall response: Partial response (CLL/SLL [2]; Total, all cohorts): 41 (50.0) n (%) | Best overall response: Progression disease (CLL/SLL [2]; Total, all cohorts): 1 (1.2) n (%) | Best overall response: Stable disease (CLL/SLL [2]; Total, all cohorts): 40 (48.8) n (%) | Overall response rate (CLL/SLL [2]; Total, all cohorts): 41 (50.0) n (%) | mean ORR (CLL/SLL [3]; first quartile of average AUC): 35% | mean ORR (CLL/SLL [3]; fourth quartile of average AUC): 50.2% | duration/coverage at and above the threshold concentration (CLL/SLL [4]; 375 mg BID): ~10.4 h | duration/coverage at and above the threshold concentration (CLL/SLL [4]; 750 mg QD): 6.6 h | extent of bioavailability [5]: 11% | extent of bioavailability [6]: 57% | CC‐292–derived radioactivity excreted in the bile [7]: ~79 % of the dose | metabolism by CYP3A4 (CYP3A4): extensively metabolized | metabolism by CYP1A2 (CYP1A2): extensively metabolized
